Hits are enriched below; roughly 1.7% of the tested compounds scored in any of these assays.
SUMO1-SIM PPI – SUMO1-SIM interaction modulation | P63165 | SUMO1 binding to a labelled peptide, TR-FRET, 1 h | inhibition, % at 20 µM | actives 0.33% (n = 360,000); in the data active = inhibition above about 37%
Target sequence (P63165 whole entry, looked up): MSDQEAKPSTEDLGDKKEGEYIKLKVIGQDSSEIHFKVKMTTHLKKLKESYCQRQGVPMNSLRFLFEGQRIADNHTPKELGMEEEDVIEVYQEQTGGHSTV
Scp1 inh – inhibitors of human Scp-1 phosphatase | Q9GZU7 | Recombinant Scp1, phosphopeptide, malachite green phosphate absorbance | inhibition, % at 20 µM | actives 0.88% (n = 340,000);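 active = inhibition above about 50% at 20 µM, limit read from the data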;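 also: plate controls were DMSO wells with enzyme for no effect and wells lacking enzyme for full effect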
Target sequence (Q9GZU7 76-261 limits assumed): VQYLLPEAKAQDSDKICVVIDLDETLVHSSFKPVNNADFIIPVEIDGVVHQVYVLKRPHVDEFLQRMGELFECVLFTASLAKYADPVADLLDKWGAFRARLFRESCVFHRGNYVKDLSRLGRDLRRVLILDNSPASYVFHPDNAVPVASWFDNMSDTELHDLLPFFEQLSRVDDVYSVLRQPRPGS
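System: truncated SCP-1 phosphatase (76-261aa); medium: Tris acetate buffer pH 5.5 with MgCl2 and Tween-20; incubation: 45 min room-temperature reaction, 5 min colour, 30 min stabiliser; compound: single 20 µM dose, 1% DMSO; reagent: Phosphorylated 17-residue peptide substrate; read-out: % inhibition at 20 µM; technique: colorimetric free-phosphate detection, absorbance 630 nm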
STEP block – STEP (human) phosphatase inhibition; P54829; recombinant STEP, OMFP fluorogenic substrate, fluorescence; inhibition, % at 20 µM; actives 0.25% (n = 360,000); AID 588621;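 active = inhibition at 20 µM, scaled per plate between control wells, above about 37%, limit read from the data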;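 also: 0% = DMSO with enzyme and substrate and 100% = substrate only without enzyme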
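Test system: STEP tyrosine phosphatase / Reagent: OMFP at 25 µM / Doses: 20 µM, 1% DMSO / Read-out: percent inhibition scaled to no-enzyme and uninhibited-enzyme controls, plate-pattern corrected / Detection: FITC-channel fluorescence of OMFP product / Medium: Bis-Tris buffer pH 6.0, 2.5 mM DTT, 0.005% Tween 20 / Schedule: 20 min at room temperature, dark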
DNMT1 inh – blocks human DNA methyltransferase DNMT1; P26358; DNMT1 molecular beacon, Hinp1I cleavage, fluorescence; inhibition (reported as % activation of signal), % at 10 µM; actives 0.83% (n = 360,000); AID 588458; in the data active = inhibition above about 50%
LMPTP block – LMPTP (human) inhibition. P24666. recombinant LMPTP-A, OMFP fluorogenic substrate, fluorescence intensity. inhibition, % at 20 µM. actives 0.22% (n = 360,000). AID 651560;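 active = compounds that cut the enzyme signal by at least half of the control window in the single-dose screen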;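 also: plate controls were DMSO wells with enzyme plus substrate for no effect and substrate without enzyme for full effect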
Target sequence (P24666 whole entry, looked up): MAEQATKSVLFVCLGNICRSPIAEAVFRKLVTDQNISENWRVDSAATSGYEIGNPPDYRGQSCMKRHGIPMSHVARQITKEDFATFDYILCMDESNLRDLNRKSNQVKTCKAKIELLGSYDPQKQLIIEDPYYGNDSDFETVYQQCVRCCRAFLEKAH
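material = LMPTP-A | quantity = 0.625 nM enzyme | reagent = OMFP substrate, 400 µM final | buffer or medium = Bis-Tris pH 6.0, DTT, detergent | detection = endpoint fluorescence intensity from OMFP dephosphorylation | dosing = single 20 µM dose | read-out basis = % inhibition relative to no-enzyme and uninhibited control wells | control set = no-enzyme and uninhibited controls | timing = 50 min at room temperature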
* hit, by the source's call; i = inactive; · = no result shown; + = active, no number.

SMILES	SUMO1-SIM PPI	Scp1 inh	STEP block	DNMT1 inh	LMPTP block
O=C(O)CCNc1cc(N2CCN(C(=O)c3ccco3)CC2)c2noc3c2c1C(=O)c1ccccc1-3	50.4*	80.9*	41.2*	105.7*	11.4
N#Cc1c(-c2ccccc2)nc(SCC(=O)N2c3ccccc3Sc3ccccc32)[nH]c1=O	46.5*	-2.0	-3.7	4.5	3.7
Cc1ccccc1/C=N/Nc1nc2ccccc2[nH]1	-6.4	-1.4	0.6	3.8	3.5
O=C1N=c2ccccc2=C1c1sc(Nc2ccc(O)cc2)nc1O	3.5	80.0*	42.0*	-0.7	75.6*
Cc1nn(CC(=O)OCC(=O)c2ccccc2)c(C)c1[N+](=O)[O-]	-4.2	-2.7	-0.1	0.6	-0.4
O=C(N/N=C/C(Br)=C/c1ccccc1)c1n[nH]c2c1CCC2	0.1	6.0	1.1	57.3*	4.5
Nc1cc2c3c(cccc3c1)C(=O)N(CCN1CCCC1)C2=O	-27.4	1.4	-0.6	50.9*	21.9
Cc1ccc(S(=O)(=O)N2[C@@H](c3ccc(Br)cc3)C(C(=O)O)=CC[C@H]2c2ccc(Cl)c(Cl)c2)cc1	40.4*	-13.8	1.2	6.4	2.3
Cc1cc(N/N=C/c2ccccc2O)c2ccccc2n1	-19.0	-3.7	-2.1	19.8	51.4*
Cn1c(N)c(C(=O)COC(=O)c2cc3ccccc3cc2O)c(=O)n(C)c1=O	50.7*	-19.1	4.4	-18.6	2.3
NC(=S)n1[nH]c(-c2ccc([N+](=O)[O-])cc2)c(N=Nc2cccc([N+](=O)[O-])c2)c1=O	87.6*	73.6*	21.8	-2.0	57.5*
O=C(Cc1ccccc1)Nc1ccc(N2CCOCC2)cc1	-1.1	1.7	-3.2	-4.3	-1.4
CC(=O)c1ccc(OCC(=O)Nc2ccc(N3CCCCC3)cc2)cc1	-1.0	-5.5	-3.0	-3.2	-1.4
Clc1ccc(CN=C2Nc3ccccc3CS2)cc1	0.4	-9.7	-1.5	-4.1	2.0
NC(=O)CC[C@H](NC(=O)c1ccc(F)cc1)C(=O)OCC(=O)Nc1c(F)c(F)c(F)c(F)c1F	2.2	-2.1	-2.9	1.1	0.0
COC(=O)c1sccc1NC(=O)c1cc(-c2ccc(C)cc2)nc2ccccc12	0.2	0.0	-0.7	8.4	0.9
Nc1ccc(C(=O)Nc2ccc(OC(F)(F)C(F)F)c(NC(=O)c3ccc(N)cc3)c2)cc1	0.4	-11.8	-6.5	-28.6	-0.4
Cc1ccc(S(=O)(=O)Nc2c(C)cc(C)nc2Cl)cc1	2.2	-13.1	-3.1	-1.5	-0.8
COc1ccc(C)cc1NC(=O)Nc1ccncc1	-2.9	-4.6	-0.1	1.6	10.6
O=C(C(=O)N1CCN(c2ccccc2)CC1)c1ccncc1	-5.4	·	·	·	-0.8
COc1ccc(-c2cc(=O)oc3cc(OCC(=O)Nc4ccccn4)ccc23)cc1	43.4*	-8.6	-0.3	-3.8	5.5
Cc1ccc2c(c1)cc(C)c1nnc(SCC(=O)NCc3ccco3)n12	1.3	21.2	-2.9	6.6	0.9
COc1cccc(NC(=O)COC(=O)CC(NC(N)=O)c2ccc(Cl)cc2)c1 (centres undefined)	1.6	-10.6	-2.2	-6.6	-1.0
Cc1cccn2c(=O)nc(SCC(=O)c3ccccc3)nc12	2.5	1.6	3.4	2.5	0.2
Cc1ccc(C(=O)CSc2ccc(-c3ccncc3)nn2)cc1	24.3	-9.0	4.6	-1.7	0.0
SMILES	SUMO1-SIM PPI	Scp1 inh	STEP block	DNMT1 inh	LMPTP block
CCOC1=C2[C@H](c3ccccc3)N(S(=O)(=O)c3ccccc3)C[C@H]2n2c(=O)n(-c3ccccc3)c(=O)n2C1	-0.5	·	1.2	-5.8	0.1
N#Cc1c(N2CCCC2)nc(N)c2c(N)nc(N3CCCC3)cc12	47.8*	8.2	60.4*	117.8*	41.4
FC(F)(F)C1=Nc2cccc3cccc(c23)N1	117.2*	-0.8	18.1	108.2*	87.1*
COc1ccccc1N1CCN(C(c2cc3cc(C)ccc3[nH]c2=O)c2nnnn2C2CCCC2)CC1 (centres undefined)	44.6*	-4.7	-12.8	-4.5	-1.3
Cc1cccn2c(=O)c(/C=N/O)c(Nc3ccccc3F)nc12	51.9*	-11.4	1.9	11.4	15.8
Nc1ccc2c(c1)C(=O)C(=O)c1ccccc1-2	48.0*	5.4	58.7*	120.0*	47.7
Cc1cccc(C)c1-n1nnnc1C(c1ccnc2ccccc12)N1CCN(c2ccccc2F)CC1 (centres undefined)	-2.0	·	·	·	-1.1
CCOC(=O)c1ccc(N2C(=O)c3n[nH]c(C)c3C2c2ccccn2)cc1 (centres undefined)	41.3*	-3.4	0.8	1.5	-2.8
